MEKK3 PB1 HTS = raises or lowers MEK5 binding to the human MEKK3 PB1 domain. bead-based flow cytometry, Alexa488-MEK5 binding to MEKK3; actives lie on both sides; 0 = blocked by unlabeled MEK5, 100 = vehicle. 1.4% of 290,000 active. AID 1529. Q99759. binding response (% of control), % at 10 µM;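 active = binding response more than 3 SD above or below the average of its plate-row segment, actives on both sides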;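 note: Alexa488 bead fluorescence after subtracting the streptavidin-only scavenger bead signal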
Target sequence (Q99759 whole entry, looked up, the tested form may be a part): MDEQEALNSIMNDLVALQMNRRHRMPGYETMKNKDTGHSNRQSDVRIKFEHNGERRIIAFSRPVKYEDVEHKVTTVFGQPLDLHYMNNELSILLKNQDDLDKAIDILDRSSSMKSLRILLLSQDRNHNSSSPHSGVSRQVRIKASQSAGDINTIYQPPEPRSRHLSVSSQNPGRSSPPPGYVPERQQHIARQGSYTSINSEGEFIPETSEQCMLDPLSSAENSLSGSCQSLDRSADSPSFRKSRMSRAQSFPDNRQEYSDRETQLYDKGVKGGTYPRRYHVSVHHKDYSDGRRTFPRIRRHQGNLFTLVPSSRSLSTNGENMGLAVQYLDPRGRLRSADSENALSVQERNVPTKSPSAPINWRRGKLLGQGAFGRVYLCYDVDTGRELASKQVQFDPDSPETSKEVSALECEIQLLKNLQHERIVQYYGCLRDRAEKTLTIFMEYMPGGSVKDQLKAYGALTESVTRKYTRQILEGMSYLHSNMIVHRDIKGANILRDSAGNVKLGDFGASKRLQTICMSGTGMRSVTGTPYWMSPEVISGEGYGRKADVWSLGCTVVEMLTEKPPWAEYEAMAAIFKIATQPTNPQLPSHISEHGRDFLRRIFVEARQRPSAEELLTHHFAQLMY
MEKK2mut PB1 HTS = signal of MEK5 binding to mutant human MEKK2 PB1 domain | bead flow cytometry, Alexa488-MEK5 binding to MEKK2 mutant | percent response, % at 10 µM | 0.35% of 290,000 active; in the data active = percent response above about 24%, passing the limit was not always enough
MEKK2 WT-MEK5 = raises or lowers MEK5 binding to wildtype human MEKK2 PB1 domain; Q9Y2U5; bead flow cytometry, Alexa488-MEK5 binding to MEKK2 WT; actives lie on both sides; binding response (% of control), % at 10 µM; 1.1% of 290,000 active; AID 1531; in the data active = binding response below about 67% or above about 130%
Lipid droplet = hepatic lipid droplet formation modulation. AML12 mouse hepatocytes, oleate lipid droplets, BODIPY imaging. inhibition, % at 6.5 µM. 0.4% of 240,000 active;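 active = lipid droplet intensity inhibited by at least 50%, with more than 500 cells counted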
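Test system: AML12 mouse liver cells; schedule: overnight exposure; technique: high-content imaging of BODIPY-stained droplets and DAPI nuclei; read-out: % inhibition of corrected integrated BODIPY droplet signal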
MEKK2wt confirm = raises or lowers MEK5 binding to wildtype human MEKK2, retest; shares compounds with MEKK3 PB1 HTS; bead flow cytometry, Alexa488-MEK5 binding to MEKK2 WT; actives lie on both sides; binding response (% of control), % at 10 µM; 2.4% of 5,900 active; AID 1892; in the data active = binding response below about 16% or above about 210%; inactive = in between
MEKK2mut confirm = signal of MEK5 binding to mutant human MEKK2, retest; shares compounds with MEKK3 PB1 HTS; bead flow cytometry, Alexa488-MEK5 binding to MEKK2 mutant; percent response, % at 10 µM; 2% of 5,900 active; in the data active = percent response mostly above about 71%, no sharp cut-off; inactive = mostly below about 38%;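 note: higher means compound restores mutant binding toward wildtype level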
MEKK3 confirm = confirmation of inhibitors of MEK5 binding to human MEKK3 | shares compounds with MEKK3 PB1 HTS | bead flow cytometry, Alexa488-MEK5 binding to MEKK3; stronger effect = lower value | binding response (% of control), % at 10 µM | 1.8% of 5,900 active;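 active = binding response below 72% of control, or above a set upper limit, though filed actives all read lower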;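 note: 100% = DMSO only wells and 0% = binding blocked by excess unlabeled MEK5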
Numbers without * were called inactive; . = no result shown; [ ] = remark or other dose. Sampled rows, rich in hits. Any-hit rate of the full collection: about 2.6%.

SMILES	MEKK3 PB1 HTS	MEKK2mut PB1 HTS	MEKK2 WT-MEK5	Lipid droplet	MEKK2wt confirm	MEKK2mut confirm	MEKK3 confirm
Cc1[nH]c2ccc(F)cc2c1CCNC(=O)C1CCCCC1C(=O)OCC(F)(F)F (configuration not stated)	153*	1	109	-36	99	-3	100
O=S(=O)(c1ccc(Br)s1)N1CCC2(CC1)OCCO2	99	-2	101	1	.	.	.
CCCOc1ccc(C(=O)Nc2ccc3c(c2)OCO3)cc1	111	11	109	-67	.	.	.
Cc1ccc(N2CCN(C3=NC(=O)/C(=C\c4cn[nH]c4-c4ccccc4)S3)CC2)cc1	135*	0	103	-21	98	-1	98
CNC(=O)c1cc(S(=O)(=O)Nc2ccc3c(c2)OCO3)ccc1C	99	1	102	-4	.	.	.
O/N=C/c1ccc(-c2ccccc2OC(F)(F)F)o1	104	3	102	-3	.	.	.
NC(=NCCCCCCN=C(N)/N=C(\N)Nc1ccc(Cl)cc1)/N=C(\N)Nc1ccc(Cl)cc1	113	96*	345*	-6	268*	121*	113
O=C(Nc1nnc(CCc2ccccc2)s1)c1ccccc1F	103	1	102	0	.	.	.
CC(=O)N1N=C(c2ccco2)CC1c1ccc(C)cc1 (configuration not stated)	135*	1	110	3	103	1	105
CCC(=O)Nc1nc(-c2ccc3c(c2)OCCO3)cs1	99	8	101	-8	.	.	.
CN(N)C(=S)NCc1ccccc1	123*	5	116	.	102	-2	97
COCCNC(=O)CSc1nc(-c2ccc(OC)c(OC)c2)cc(C(F)(F)F)n1	79*[inhibitor]	-12	87	-13	93	0	89
C=COCCn1c(-c2nonc2N)nc2ccccc21	122*	9	119	.	98	7	102
CCOc1cc(N2CCOCC2)c(OCC)cc1NC(=O)c1c(-c2ccccc2Cl)noc1C	101	-2	101	11	.	.	.
COC(=O)C1C(=O)N2CCCSC2=C(C#N)C1c1cccs1 (configuration not stated)	55*[inhibitor]	-11	59	.	101	0	103
CCc1ccc(NC(=O)C2C3/C=C\CCCCC32)cc1 (configuration not stated)	97	0	98	4	.	.	.
CCNC(=S)N1CCN(S(=O)(=O)c2cccc(C(F)(F)F)c2)CC1	151*	0	110	5	105	1	103
C=C(C)COc1ccc2c(C)c(CCC(=O)NC3CC3)c(=O)oc2c1	99	-2	100	-3	.	.	.
S=c1[nH]nc(COc2ccc(Cl)cc2)n1Cc1ccco1	155*	6	126	20	105	2	103
COc1ccc(C(C(=O)NC2CCCC2)N(C(=O)c2ccoc2C)c2ccccc2)cc1 (configuration not stated)	137*	0	108	-18	101	1	103
CC(/C=N/NC(=O)CSc1n[nH]c(=O)[nH]c1=O)=C\c1ccccc1	107	10	101	-6	.	.	.
CCOc1cc(C2C(C#N)=C(N)OC(C)=C2C(C)=O)c(Br)c(Br)c1OC(C)C (configuration not stated)	68*[inhibitor]	0	94	-4	96	-4	100
Cc1ccc(S(=O)(=O)N2CCC(C(=O)NNC(=O)C3CC3)CC2)cc1Cl	102	-3	104	10	.	.	.
Cc1csc(SCc2ccccc2C(=O)O)n1	3.0*[inhibitor]	-14	3.0*[inhibitor]	.	100	2	102
CC1(C)CC(=O)C2=C(C1)N(c1ccccc1)C(N)=C(C#N)C2c1ccccc1 (configuration not stated)	117	3	109	-11	.	.	.
SMILES	MEKK3 PB1 HTS	MEKK2mut PB1 HTS	MEKK2 WT-MEK5	Lipid droplet	MEKK2wt confirm	MEKK2mut confirm	MEKK3 confirm
COc1ccc(-n2nc(C(=O)NCC3CCCO3)c3ccccc3c2=O)cc1 (configuration not stated)	97	1	95	-7	.	.	.
COc1ccc(/C=C\c2onc(C)c2S(=O)(=O)N2CCC(C(=O)NCc3ccco3)CC2)cc1	130*	31	115	8	107	5	106
COc1ccc2[nH]c(=O)c(CN(CC3CCCO3)C(=O)Nc3ccc(F)cc3)cc2c1 (configuration not stated)	108	2	105	-2	.	.	.
CC1CCN(c2ccc(NC(=O)c3ccc(Br)o3)cc2)CC1	103	6	104	-8	.	.	.
Cc1cc(-c2nnc(SCC(=O)Nc3ccc(F)cc3F)n2N)n[nH]1	101	0	101	14	.	.	.
CCOC(=O)c1ccc(S(=O)(=O)NNC(=O)c2cccc(N(C)C)c2)cc1	3.0*[inhibitor]	4	3.0*[inhibitor]	6	98	-3	100
O=C(CN1C(=O)/C(=C\c2ccc(F)cc2)Oc2ccccc21)NCc1ccco1	106	-1	97	-40	.	.	.
CCCCCCc1cc2cc(S(=O)(=O)c3ccc(F)cc3)c(=O)oc2cc1O	138*	0	103	-27	105	-1	104
Cc1nnc(SCC(=O)NC2CCCCC2)s1	106	5	104	2	.	.	.
CN(CC(=O)NCc1ccccn1)S(=O)(=O)c1ccc2ccccc2c1	135*	0	111	-3	100	2	95
COC(=O)c1ccc(/C=C/c2c(-c3ccsc3)oc3ccc(N4CCOCC4)cc23)cc1	107	0	103	.	.	.	.
COc1ccc(Cn2c(-c3ccc(OC)cc3)nc3c(c(=O)c4ccccc4n3C)c2=O)cc1	102	11	94	-10	.	.	.
O=C(Cc1ccc(-n2c(=O)[nH]c3ccsc3c2=O)cc1)N1CCN(c2ccc(Cl)cc2)CC1	104	-1	100	1	.	.	.
CCOC(=O)C(NC(=O)CCl)(Nc1sc(C)c(CC)c1C#N)C(F)(F)F (configuration not stated)	147*	3	109	-17	99	1	98
COc1ccc(OC)c(N(C)S(=O)(=O)c2cc3c(cc2C)NC(=O)CO3)c1	100	-1	98	-20	.	.	.
CCCCn1cnc2c(c(-c3ccccc3)c(-c3ccccc3)n2Cc2ccco2)c1=N	102	7	113	-1	.	.	.
CN(C)c1oc(-c2ccc(Cl)cc2)nc1S(=O)(=O)c1ccccc1	105	0	108	14	.	.	.
Nc1nnc(CSCc2ccc(Cl)cc2Cl)s1	130*	1	106	-2	100	1	98
